The first data set has as its system U-87 MG. Description: Cytotoxicity in human U87 cells assessed as reduction in cell viability incubated for 72 hrs by SRB assay. Format: functional, cell-based, U-87MG ATCC.
Conditions: not given
In short, it runs like this:
(§1)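 SRB assay of cell viability in human cancer lines (HeLa, KB, A549, U87, HepG2) and normal dermal fibroblasts (HDF). IC50 values are […] of three independent experiments.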
For orientation: In SRB staining, fixed cells bind dye roughly in proportion to their protein.
The term IC50 denotes the point on the concentration scale where inhibition reaches its midpoint. Regarding `CC(C)(C)OC(=O)O[C@H]1C[C@H](n2cc(F)c(=O)[nH]c2=O)O[C@@H]1Cn1cc(CNc2ccn([C@@H]3O[C@H](CO)[C@@H](O)C3(F)F)c(=O)n2)nn1`, the IC50 amounted to 4.73 µM.

Turning to `Cc1cn([C@H]2C[C@H](n3cc(COC(=O)Nc4ccn([C@@H]5O[C@H](CO)[C@@H](O)C5(F)F)c(=O)n4)nn3)[C@@H](CO)O2)c(=O)[nH]c1=O`, the IC50 was 1.89 µM.

For `Cc1cn([C@H]2C[C@H](n3cc(CNc4ccn([C@@H]5O[C@H](CO)[C@@H](O)C5(F)F)c(=O)n4)nn3)[C@@H](CO)O2)c(=O)[nH]c1=O`, the half-maximal inhibitory concentration (IC50) was 10.8 µM.

System in the next data set: not listed separately
The experiment in a line: Drug metabolism in human HeLa cells assessed as gemcitabine release incubated for 12 hrs by HPLC/MS method.
Conditions: not given
Format: ADME, cell-based. In short, it runs like this: (§2)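 HeLa cells were incubated with the dimer at 37 °C for 12 h. Cell lysate was analysed by HPLC/MS for released gemcitabine, the deamination product dFdU and the thymidine-triazole fragment. A separately synthesized sample of the thymidine-triazole fragment was used as the reference.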
Consider `Cc1cn([C@H]2C[C@H](n3cc(COC(=O)Nc4ccn([C@@H]5O[C@H](CO)[C@@H](O)C5(F)F)c(=O)n4)nn3)[C@@H](CO)O2)c(=O)[nH]c1=O`, for which the Drug metabolism entry is given as “Metabolite_Detected”.

`Cc1cn([C@H]2C[C@H](n3cc(CNc4ccn([C@@H]5O[C@H](CO)[C@@H](O)C5(F)F)c(=O)n4)nn3)[C@@H](CO)O2)c(=O)[nH]c1=O`: the Drug metabolism result was “Metabolite_Detected”.

A further data set relates to KB. The experiment in a line: Cytotoxicity in human KB cells assessed as reduction in cell viability incubated for 72 hrs by SRB assay. Format: functional, cell-based.
Conditions: not given
Put shortly:
as §1
For `CC(C)(C)OC(=O)O[C@H]1C[C@H](n2cc(F)c(=O)[nH]c2=O)O[C@@H]1Cn1cc(CNc2ccn([C@@H]3O[C@H](CO)[C@@H](O)C3(F)F)c(=O)n2)nn1`, the concentration for half-maximal inhibition (IC50) worked out at 4.62 µM.

Take `Cc1cn([C@H]2C[C@H](n3cc(COC(=O)Nc4ccn([C@@H]5O[C@H](CO)[C@@H](O)C5(F)F)c(=O)n4)nn3)[C@@H](CO)O2)c(=O)[nH]c1=O`: the IC50 worked out at 1.55 µM.

As for `Cc1cn([C@H]2C[C@H](n3cc(CNc4ccn([C@@H]5O[C@H](CO)[C@@H](O)C5(F)F)c(=O)n4)nn3)[C@@H](CO)O2)c(=O)[nH]c1=O`, the IC50 is 12.2 µM.

System in the next data set: not listed separately
The experiment in a line: Selectivity index, ratio of IC50 for cytotoxicity in human NHDF cells to IC50 for cytotoxicity in human HeLa cells.
Conditions: not given
Put shortly:
(§3)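 Selectivity index is the IC50 in normal HDF fibroblasts divided by the IC50 in the given cancer line.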
Consider `CC(C)(C)OC(=O)O[C@H]1C[C@H](n2cc(F)c(=O)[nH]c2=O)O[C@@H]1Cn1cc(CNc2ccn([C@@H]3O[C@H](CO)[C@@H](O)C3(F)F)c(=O)n2)nn1`, for which the “Ratio IC50” value turned out to be 2.94.

As to `Cc1cn([C@H]2C[C@H](n3cc(COC(=O)Nc4ccn([C@@H]5O[C@H](CO)[C@@H](O)C5(F)F)c(=O)n4)nn3)[C@@H](CO)O2)c(=O)[nH]c1=O`, the “Ratio IC50” value was found to be 4.41.

System in a further data set: not listed separately
Description: Selectivity index, ratio of IC50 for cytotoxicity in human NHDF cells to IC50 for cytotoxicity in human A549 cells.
Conditions: not given
Put shortly: as §3
For the molecule `CC(C)(C)OC(=O)O[C@H]1C[C@H](n2cc(F)c(=O)[nH]c2=O)O[C@@H]1Cn1cc(CNc2ccn([C@@H]3O[C@H](CO)[C@@H](O)C3(F)F)c(=O)n2)nn1`, the “Ratio IC50” value was 2.35.

Turning to `Cc1cn([C@H]2C[C@H](n3cc(COC(=O)Nc4ccn([C@@H]5O[C@H](CO)[C@@H](O)C5(F)F)c(=O)n4)nn3)[C@@H](CO)O2)c(=O)[nH]c1=O`, the “Ratio IC50” value stood at 4.01.

System in another data set: not listed separately
Description: Selectivity index, ratio of IC50 for cytotoxicity in human NHDF cells to IC50 for cytotoxicity in human U87 cells.
Conditions: not given
Put shortly:
as §3
Take `CC(C)(C)OC(=O)O[C@H]1C[C@H](n2cc(F)c(=O)[nH]c2=O)O[C@@H]1Cn1cc(CNc2ccn([C@@H]3O[C@H](CO)[C@@H](O)C3(F)F)c(=O)n2)nn1`: the “Ratio IC50” value is given as 2.91.

On to `Cc1cn([C@H]2C[C@H](n3cc(COC(=O)Nc4ccn([C@@H]5O[C@H](CO)[C@@H](O)C5(F)F)c(=O)n4)nn3)[C@@H](CO)O2)c(=O)[nH]c1=O`, for which the “Ratio IC50” value was 3.55.

The test system of the next data set is A549. Description: Cytotoxicity in human A549 cells assessed as reduction in cell viability incubated for 72 hrs by SRB assay. Format: functional, cell-based. The settings on record: A549, 72 h. In short, it runs like this:
as §1
For the molecule `CC(C)(C)OC(=O)O[C@H]1C[C@H](n2cc(F)c(=O)[nH]c2=O)O[C@@H]1Cn1cc(CNc2ccn([C@@H]3O[C@H](CO)[C@@H](O)C3(F)F)c(=O)n2)nn1`, the IC50 stood at 5.86 µM.

As for `Cc1cn([C@H]2C[C@H](n3cc(COC(=O)Nc4ccn([C@@H]5O[C@H](CO)[C@@H](O)C5(F)F)c(=O)n4)nn3)[C@@H](CO)O2)c(=O)[nH]c1=O`, the IC50 was found to be 1.67 µM.

With `Cc1cn([C@H]2C[C@H](n3cc(CNc4ccn([C@@H]5O[C@H](CO)[C@@H](O)C5(F)F)c(=O)n4)nn3)[C@@H](CO)O2)c(=O)[nH]c1=O`, the IC50 was found to be 10.6 µM.

System in another data set: not listed separately
The experiment in a line: Drug metabolism in human HeLa cells assessed as 3'-[4-(hydroxymethyl)-(1,2,3-triazol-1-yl)]-3'-deoxythymidine release incubated for 12 hrs by HPLC/MS method. Format: ADME, cell-based.
Conditions: not given
Put shortly:
as §2
Regarding `Cc1cn([C@H]2C[C@H](n3cc(COC(=O)Nc4ccn([C@@H]5O[C@H](CO)[C@@H](O)C5(F)F)c(=O)n4)nn3)[C@@H](CO)O2)c(=O)[nH]c1=O`, the Drug metabolism result was “Metabolite_Detected”.

System in another data set: not listed separately
Description: Selectivity index, ratio of IC50 for cytotoxicity in human NHDF cells to IC50 for cytotoxicity in human KB cells.
Conditions: not given
Put shortly: as §3
Take `CC(C)(C)OC(=O)O[C@H]1C[C@H](n2cc(F)c(=O)[nH]c2=O)O[C@@H]1Cn1cc(CNc2ccn([C@@H]3O[C@H](CO)[C@@H](O)C3(F)F)c(=O)n2)nn1`: the “Ratio IC50” value was 2.97.

Consider `Cc1cn([C@H]2C[C@H](n3cc(COC(=O)Nc4ccn([C@@H]5O[C@H](CO)[C@@H](O)C5(F)F)c(=O)n4)nn3)[C@@H](CO)O2)c(=O)[nH]c1=O`, for which the “Ratio IC50” value was determined as 4.32.

System in the next data set: not listed separately
The experiment in a line: Selectivity index, ratio of IC50 for cytotoxicity in human NHDF cells to IC50 for cytotoxicity in human HepG2 cells.
Conditions: not given
Put shortly:
as §3
For `CC(C)(C)OC(=O)O[C@H]1C[C@H](n2cc(F)c(=O)[nH]c2=O)O[C@@H]1Cn1cc(CNc2ccn([C@@H]3O[C@H](CO)[C@@H](O)C3(F)F)c(=O)n2)nn1`, the “Ratio IC50” value is reported as 2.41.

Consider `Cc1cn([C@H]2C[C@H](n3cc(COC(=O)Nc4ccn([C@@H]5O[C@H](CO)[C@@H](O)C5(F)F)c(=O)n4)nn3)[C@@H](CO)O2)c(=O)[nH]c1=O`, for which the “Ratio IC50” value is given as 4.38.

System in the next data set: not listed separately
The experiment in a line: Drug metabolism in human HeLa cells assessed as 2',2'-difluoro-2'-deoxyuridine release incubated for 12 hrs by HPLC/MS method.
Conditions: not given
It is filed as ADME, cell-based. Put shortly: as §2
Consider `Cc1cn([C@H]2C[C@H](n3cc(COC(=O)Nc4ccn([C@@H]5O[C@H](CO)[C@@H](O)C5(F)F)c(=O)n4)nn3)[C@@H](CO)O2)c(=O)[nH]c1=O`, for which the Drug metabolism entry is reported as “Metabolite_Notdetected”.

In the case of `Cc1cn([C@H]2C[C@H](n3cc(CNc4ccn([C@@H]5O[C@H](CO)[C@@H](O)C5(F)F)c(=O)n4)nn3)[C@@H](CO)O2)c(=O)[nH]c1=O`, the Drug metabolism result is “Metabolite_Notdetected”.

The subject of a further data set is NHDF. Description: Cytotoxicity in human NHDF cells assessed as reduction in cell viability incubated for 72 hrs by SRB assay. Format: cell-based.
Conditions: not given
Put shortly: as §1
As to `CC(C)(C)OC(=O)O[C@H]1C[C@H](n2cc(F)c(=O)[nH]c2=O)O[C@@H]1Cn1cc(CNc2ccn([C@@H]3O[C@H](CO)[C@@H](O)C3(F)F)c(=O)n2)nn1`, the IC50 is 13.7 µM.

For the molecule `Cc1cn([C@H]2C[C@H](n3cc(COC(=O)Nc4ccn([C@@H]5O[C@H](CO)[C@@H](O)C5(F)F)c(=O)n4)nn3)[C@@H](CO)O2)c(=O)[nH]c1=O`, the half-inhibitory concentration (IC50) stood at 6.7 µM.

In the case of `Cc1cn([C@H]2C[C@H](n3cc(CNc4ccn([C@@H]5O[C@H](CO)[C@@H](O)C5(F)F)c(=O)n4)nn3)[C@@H](CO)O2)c(=O)[nH]c1=O`, the IC50 was 17.8 µM.

Another data set deals with HepG2. The experiment in a line: Cytotoxicity in human HepG2 cells assessed as reduction in cell viability incubated for 72 hrs by SRB assay. Format: functional, cell-based. The settings on record: HepG2, 72 h. Put shortly: as §1
Consider `CC(C)(C)OC(=O)O[C@H]1C[C@H](n2cc(F)c(=O)[nH]c2=O)O[C@@H]1Cn1cc(CNc2ccn([C@@H]3O[C@H](CO)[C@@H](O)C3(F)F)c(=O)n2)nn1`, for which the half-maximal inhibitory concentration (IC50) was found to be 5.71 µM.

Take `Cc1cn([C@H]2C[C@H](n3cc(COC(=O)Nc4ccn([C@@H]5O[C@H](CO)[C@@H](O)C5(F)F)c(=O)n4)nn3)[C@@H](CO)O2)c(=O)[nH]c1=O`: the IC50 is 1.53 µM.

Take `Cc1cn([C@H]2C[C@H](n3cc(CNc4ccn([C@@H]5O[C@H](CO)[C@@H](O)C5(F)F)c(=O)n4)nn3)[C@@H](CO)O2)c(=O)[nH]c1=O`: the half-inhibitory concentration (IC50) worked out at 12.2 µM.

Another data set concerns HeLa. The experiment in a line: Cytotoxicity in human HeLa cells assessed as reduction in cell viability incubated for 72 hrs by SRB assay.
Conditions: not given
Format: functional, cell-based. Put shortly: as §1
On to `CC(C)(C)OC(=O)O[C@H]1C[C@H](n2cc(F)c(=O)[nH]c2=O)O[C@@H]1Cn1cc(CNc2ccn([C@@H]3O[C@H](CO)[C@@H](O)C3(F)F)c(=O)n2)nn1`, for which the IC50 was 4.68 µM.

For the molecule `Cc1cn([C@H]2C[C@H](n3cc(COC(=O)Nc4ccn([C@@H]5O[C@H](CO)[C@@H](O)C5(F)F)c(=O)n4)nn3)[C@@H](CO)O2)c(=O)[nH]c1=O`, the IC50 stood at 1.52 µM.

Turning to `Cc1cn([C@H]2C[C@H](n3cc(CNc4ccn([C@@H]5O[C@H](CO)[C@@H](O)C5(F)F)c(=O)n4)nn3)[C@@H](CO)O2)c(=O)[nH]c1=O`, the IC50 came out at 10.9 µM.

For the origin of these results see ChEMBL document CHEMBL4385668, “Synthesis and in vitro anticancer activity of new gemcitabine-nucleoside analogue dimers containing methyltriazole or ester-methyltriazole linker” (Bioorg Med Chem Lett, 2019).
